{"source": "paper PMC6774440", "about": "(Journal of molecular recognition : JMR, 2018)"}
{"system": "T10", "type": "binding, llama", "details": "cross-reactivity = IC50(TCC)/IC50(cross reacting compound) × 100; nanobody T10", "method_in_brief": "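Wild-type T10 (synthetic gene, pET28a(+), ompA leader, C-terminal His6/HA tags) expressed in BL21(DE3) (10 µM IPTG, 16 h, 15 °C), purified by Ni-NTA. Checkerboard-optimized TCC-BSA coat (4 h RT), 1% BSA block. Nanobody competed with serial dilutions of TCC (0–1 ug/mL) or related compounds, 1 h RT. Detection: anti-HA-peroxidase, TMB (pH 5.5, 10 min), A450.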", "units": {"CR (%) T10": "%"}}
{"molecule": "O=C(Nc1ccc(Cl)c(Cl)c1)Nc1ccc(Cl)cc1O", "note": "[2’-OH TCC]", "CR (%) T10": 15}
{"molecule": "Oc1cc(Cl)ccc1Oc1ccc(Cl)cc1Cl", "note": "[Triclosan]", "CR (%) T10": 0.9}
{"molecule": "O=C(Nc1ccc(Cl)cc1)Nc1ccc(Cl)c(C(F)(F)F)c1", "note": "[3-Trifluoromethyl-4,4′-dichlorocarbanilide]", "CR (%) T10": 15}
{"molecule": "CS(=O)(=O)N1CCC(NC(=O)Nc2ccc(OC(F)(F)F)cc2)CC1", "note": "[sEHi, #1709]", "CR (%) T10": 1.5}
{"molecule": "O=C(Nc1ccc(Cl)cc1)Nc1ccc(Cl)cc1", "note": "[4,4’-Dichlorocarbanilide]", "CR (%) T10": 100}
{"molecule": "O=C(Nc1ccc(Cl)cc1)Nc1ccc(Cl)c(Cl)c1", "note": "[TCC, 3-(4-chlorophenyl)-1-(3,4-dichlorophenyl)urea]", "CR (%) T10": 100}
{"molecule": "CC(=O)N1CCC(NC(=O)Nc2ccc(OC(F)(F)F)cc2)CC1", "note": "[sEHi, #1555]", "CR (%) T10": 0.9}
{"molecule": "Dinuron", "CR (%) T10": "≤1"}
{"molecule": "O=C(Nc1ccccc1)Nc1ccccc1", "note": "[Carbanilide]", "CR (%) T10": 8.8}
